Assay results as given in ChEMBL document CHEMBL1123965, “Substituted 1,3,4-thiadiazoles with anticonvulsant activity. 4. Amidines” (J Med Chem, 1988).

Key:
Mus musculus [1] = test: Anticonvulsant activity in mouse maximal electroshock test 1 hr following p.o. administration.; type: functional; details: po
In short: (§1)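 Male BKW mice (LACA origin), 18–22 g; compound dissolved or suspended in 2% Tween 80 in distilled water, given po, tested 1 h later. Corneal electrodes delivered 4-ms pulses, 50 Hz, 80 V for 0.3 s. End point was block of hind limb tonic seizure; ED50 with limits from probit analysis (Bliss computerized method).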

Mus musculus [2] = test: Anticonvulsant activity in mouse maximal metrazole seizure test 1 hr following p.o. administration.; type: functional; details: po
In short: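 Male BKW mice (LACA origin), 18–22 g, dosed orally with compound in 2% Tween 80/distilled water (solution or suspension). Leptazol 120 mg/kg ip given 1 h after oral dose to provoke maximal seizures. ED50 with limits obtained by Bliss probit analysis.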

[3] = The dose at which 50% of the mouse fell off the rotarod; type: ADME, organism-based; details: in vivo
In short: (§2)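 Male BKW mice (18–22 g), trained beforehand to stay on a 3-cm-diameter rod turning at 16 rpm; dosed po in 2% Tween 80/water and tested 1 h later. TD50 (dose at which half fall off) by probit analysis. Sedation, ataxia, loss of righting reflex and death noted by visual observation after oral dosing.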

Mus musculus [4] = test: The dose at which 50% of the mouse fell off the rotarod; Sedative at 100 mg/kg; type: ADME, organism-based; set-up: dose 100 mg/kg; details: in vivo; in short: as §2
Mus musculus [5] = test: Anticonvulsant activity in mice (1h after dosing, po) was determined by maximal electroshock test; type: functional; in short: as §1
Mus musculus [6] = test: The dose at which 50% of the mouse fell off the rotarod; Toxic at 200 mg/kg; type: toxicity, organism-based; set-up: dose 200 mg/kg; details: in vivo; in short: as §2
Mus musculus [7] = test: The dose at which 50% of the mouse fell off the rotarod; Sedative at 142 mg/kg; type: ADME, organism-based; set-up: dose 142 mg/kg; details: in vivo; in short: as §2
Mus musculus [8] = species: Mus musculus; test: Lethal dose was determined; type: toxicity, organism-based; details: in vivo
In short: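 Male BKW mice (LACA origin, 18–22 g) were dosed orally with compound dissolved or suspended in 2% Tween 80 in distilled water. Before anticonvulsant testing, animals were observed visually for sedation, ataxia, loss of righting reflex and death. The value is reported in the rotorod column, which was read 1 h after oral dosing.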

| Compound | ED50 (Mus musculus [1]) | ED50 (Mus musculus [2]) | TD50 [3] | also measured |
| --- | --- | --- | --- | --- |
| CC(=N)Nc1nnc(-c2ccccc2C(F)(F)F)s1 | 18 mg/kg | 19 mg/kg | ~80 mg/kg | – |
| CC(=N)Nc1nnc(-c2ccccc2-c2ccccc2)s1 | – | – | > 100 mg/kg | – |
| CCCC/N=C(/C)Nc1nnc(-c2ccccc2C)s1 | 48 mg/kg | 46 mg/kg | > 100 mg/kg | – |
| CC(=N)Nc1nnc(-c2ccccc2C)s1 | – | 78 mg/kg | – | TD50 (Mus musculus [4]): Sedative at 100 mg/kg; ED50 (Mus musculus [5]): 200 mg/kg |
| CC(=N)Nc1nnc(Cc2ccccc2)s1 | 31 mg/kg | 50 mg/kg | 200 mg/kg | – |
| CCCC/N=C(\Nc1nnc(-c2ccccc2-c2ccccc2)s1)C(C)C | > 200 mg/kg | > 100 mg/kg | – | – |
| C/C(=N/Cc1ccccc1)Nc1nnc(-c2ccccc2C)s1 | 86 mg/kg | 102 mg/kg | > 200 mg/kg | – |
| Cc1ccccc1-c1nnc(C2=NCCN2)s1 | > 100 mg/kg | > 200 mg/kg | – | – |
| CCCC/N=C(/C)Nc1nnc(-c2ccccc2-c2ccccc2)s1 | 121 mg/kg | 90 mg/kg | > 200 mg/kg | – |
| CCCC/N=C(\N)c1nnc(-c2ccccc2C)s1 | > 200 mg/kg | ~142 mg/kg | – | TD50 (Mus musculus [6]): Toxic at 200 mg/kg |
| C/C(=N\c1nnc(-c2ccccc2C)s1)N1CCOCC1 | 108 mg/kg | 148 mg/kg | – | TD50 (Mus musculus [7]): Sedative at 142 mg/kg |
| c1ccc(-c2ccccc2-c2nnc(C3=NCCN3)s2)cc1 | 103 mg/kg | 77 mg/kg | – | LD30 (Mus musculus [8]): 200 mg/kg |
| CCCC/N=C(/Cc1ccccc1)Nc1nnc(-c2ccccc2C(F)(F)F)s1 | > 200 mg/kg | > 100 mg/kg | – | – |
| N=C(Cc1ccccc1)Nc1nnc(Cc2ccccc2)s1 | 86 mg/kg | 45 mg/kg | > 500 mg/kg | – |
| CCCC(=N)Nc1nnc(-c2ccccc2C(F)(F)F)s1 | 63 mg/kg | 60 mg/kg | 150 mg/kg | – |
| Cc1ccccc1-c1nnc(/N=C/Nc2nnc(-c3ccccc3C)s2)s1 | > 200 mg/kg | > 200 mg/kg | – | – |
| CCN(CC)/C(C)=N/c1nnc(-c2ccccc2C)s1 | 81 mg/kg | 84 mg/kg | > 200 mg/kg | – |
| CCCC/N=C(/C)Nc1nnc(-c2ccccc2C(F)(F)F)s1 | 33 mg/kg | 21 mg/kg | ~70 mg/kg | – |
